Experiments:
[1] = system: Y1 receptors; settings: intrathecal; rodent models of chronic pain; cited from earlier work
[2] = system: spinal cord transient firing neurons; settings: cited from earlier work
[3] = system: DREADD; settings: CNO 3 mg/kg; cited from earlier work
[4] = system: excitatory DREADD hM3DGq in spinal Y1-INs; assay: chemogenetic activation of Y1-INs: heat; assay type: in vivo, mouse; settings: CNO 3 mg/kg, uninjured mice, n = 8 mice/group
Procedure, shortened: (§1)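 Npy1rCre mice were given an intraspinal injection of Cre-dependent AAV8-hSyn-DIO-hM3DGq-mCitrine into the left lumbar dorsal horn; controls received mCherry virus. Mice were uninjured. CNO 3 mg/kg was given i.p. before testing. Assays: von Frey filaments to the lateral hindpaw (mechanical); a 10 μL acetone droplet to the lateral hindpaw, scoring withdrawal (cold); 52.5 C hotplate (heat). Holm-Sidak post hoc tests.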

[5] = system: inhibitory DREADD hM4DGi in spinal Y1-INs; assay: chemogenetic inhibition of Y1-INs: conditioned place preference; assay type: in vivo, mouse; settings: CNO 3 mg/kg i.p., SNI mice, n = 10 to 11 mice/group
Procedure, shortened: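 SNI Npy1rCre mice carried either intraspinal (left lumbar DH) Cre-dependent hM4DGi or control mCherry virus. After conditioning with CNO (3 mg/kg i.p.) paired to one chamber, time spent in the CNO-paired chamber was recorded. Groups were compared with an unpaired two-tailed Student's t test; data are means ± SEM.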

[6] = system: excitatory DREADD hM3DGq in spinal Y1-INs; assay: chemogenetic activation of Y1-INs: cold; assay type: in vivo, mouse; settings: CNO 3 mg/kg, uninjured mice, n = 8 mice/group
Procedure, shortened: as §1

[7] = system: excitatory DREADD hM3DGq in spinal Y1-INs; assay: chemogenetic activation of Y1-INs: conditioned place aversion; assay type: in vivo, mouse; settings: CNO 3 mg/kg i.p., uninjured mice, n = 10 to 11 mice/group
[8] = system: excitatory DREADD hM3DGq in spinal Y1-INs; assay: chemogenetic activation of Y1-INs: spontaneous nocifensive behavior; assay type: in vivo, mouse; settings: CNO 3 mg/kg i.p., n = 3 to 5 mice/group
Procedure, shortened: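 Cre-dependent AAV8-hSyn-DIO-hM3DGq-mCitrine or mCherry control virus was injected into the left lumbar dorsal horn of uninjured Npy1rCre mice. CNO (3 mg/kg, i.p.) or saline was given, then behaviour was videotaped. Scored: nocifensive acts (lifting, flapping, shaking, licking, guarding) and itch-like acts (biting, scratching), each directed to the ipsilateral or contralateral hind limb. Three-way RM ANOVA, Holm-Sidak post hoc.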

[9] = system: inhibitory DREADD hM4DGi in spinal Y1-INs; assay: chemogenetic inhibition of Y1-INs: light touch-evoked pERK; assay type: in vivo, mouse; settings: CNO 3 mg/kg i.p., SNI mice, n = 7 mice/group
Procedure, shortened: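 Y1-INs in Npy1rCre mice were targeted by left lumbar (L3–L4) DH injection of AAV8-hSyn-DIO-hM4DGi. In SNI mice, CNO (3 mg/kg i.p.) was followed by light brushing of the lateral hindpaw. Ipsilateral lumbar DH sections were then immunostained for pERK and quantified in the superficial laminae. Groups were compared by unpaired two-tailed Student's t test; data are means ± SEM.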

[10] = system: excitatory DREADD hM3DGq in spinal Y1-INs; assay: chemogenetic activation of Y1-INs: mechanical; assay type: in vivo, mouse; settings: CNO 3 mg/kg, uninjured mice, n = 8 mice/group
Procedure, shortened: as §1

[11] = system: inhibitory DREADD hM4DGi in spinal Y1-INs; assay: chemogenetic inhibition of Y1-INs: mechanical withdrawal threshold; assay type: in vivo, mouse; settings: CNO 3 mg/kg i.p., n = 7 mice/group
Procedure, shortened: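 Adult Npy1rCre mice received intraspinal Cre-dependent AAV8-hSyn-DIO-hM4DGi (mCherry-tagged) into the left lumbar DH at L3–L4. CNO (3 mg/kg, i.p.) was given either before or after SNI. Calibrated von Frey filaments were applied to the lateral hindpaw to measure withdrawal thresholds. Statistics used two-way ANOVA with Holm-Sidak post hoc tests, and data are shown as means ± SEM.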

[12] = system: inhibitory DREADD hM4DGi in spinal Y1-INs; assay: chemogenetic inhibition of Y1-INs: cold; assay type: in vivo, mouse; settings: CNO 3 mg/kg i.p., n = 7 mice/group
Procedure, shortened: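 Npy1rCre mice were given intraspinal AAV8-hSyn-DIO-hM4DGi into the left lumbar (L3–L4) DH, which expresses Gi-DREADD in Y1-INs. CNO 3 mg/kg i.p. was dosed pre- or post-SNI. Cold sensitivity was scored as the withdrawal response to a 10 μL acetone droplet on the lateral hindpaw. Analysis used two-way ANOVA and Holm-Sidak post hoc tests; data are means ± SEM.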

[13] = system: excitatory DREADD hM3DGq in spinal Y1-INs; assay: chemogenetic activation of Y1-INs: open field testing; assay type: in vivo, mouse; settings: CNO 3 mg/kg, 60 min, n = 6 mice/group
Procedure, shortened: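 Uninjured Npy1rCre mice carried left lumbar dorsal-horn Cre-dependent hM3DGq or mCherry virus. Immediately after CNO (3 mg/kg, i.p.), mice were placed in a novel open field for 60 min. […] Averaged activity shown as heat maps. Student's unpaired two-tailed t test.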

[14] = system: light touch-evoked pERK in ipsilateral dorsal horn neurons; assay: light touch-evoked pERK immunoreactivity in dorsal horn, SNI, intrathecal agents; assay type: in vivo, mouse; settings: intrathecal coadministration of BIBO 3304 10.0 µg with [Leu^31, Pro^34]-NPY 10.0 µg; n = 4 to 6 mice/group
[15] = system: SNI mice (cold allodynia); assay: cold withdrawal duration; assay type: in vivo, mouse; settings: intrathecal coadministration of BIBO 3304 10.0 µg with [Leu^31, Pro^34]-NPY 10.0 µg; n = 4 to 11 mice/group
[16] = system: SNI mice (mechanical allodynia); assay: mechanical withdrawal threshold; assay type: in vivo, mouse; settings: intrathecal coadministration of BIBO 3304 10.0 µg with [Leu^31, Pro^34]-NPY 10.0 µg; n = 4 to 11 mice/group

Molecule: neuropeptide Y [NPY]
- behavioral and spinal molecular signs of hyperalgesia [1]: reduces the behavioral and spinal molecular signs of hyperalgesia

Molecule: NCC1(CC(=O)O)CCCCC1 [gabapentin]
- frequency and amplitude of sEPSCs [2]: reducing both the frequency and amplitude of sEPSCs

Molecule: C[N+]1([O-])CCN(C2=Nc3cc(Cl)ccc3Nc3ccccc32)CC1 [CNO, clozapine N-oxide]
- time to alter DREADD-dependent neuronal activity [3]: ≤ 15 min
- heat (52.5 C hotplate) hypersensitivity [4]: hypersensitivity
- conditioned place preference (time in CNO-paired chamber) ([5]; control virus (mCherry)): but not control virus (mCherry) spent more time in the CNO-paired chamber
- conditioned place preference (time in CNO-paired chamber) ([5]; hM4DGi): spent more time in the CNO-paired chamber
- cold (acetone droplet withdrawal) hypersensitivity [6]: hypersensitivity
- conditioned place aversion [7]: produced a robust CPA
- spontaneous nocifensive behaviors ([8]; control (mCherry) virus): but not control (mCherry) virus
- itch-like (biting or scratching) behaviors ([8]; hM3DGq, uninjured mice): but not itch-like (biting or scratching) behaviors
- spontaneous nocifensive behaviors, contralateral hind limb ([8]; hM3DGq, uninjured mice): but not contralateral, hind limb
- light touch-evoked pERK in the superficial DH [9]: reduced light-touch evoked pERK in the superficial DH
- mechanical (vF) hypersensitivity [10]: hypersensitivity
- SNI-induced mechanical hypersensitivity ([11]; post-SNI): abolished both mechanical and cold hypersensitivity
- mechanical withdrawal thresholds before SNI ([11]; pre-SNI): does not alter mechanical or cold withdrawal thresholds before SNI
- SNI-induced cold hypersensitivity ([12]; post-SNI): abolished both mechanical and cold hypersensitivity
- cold withdrawal thresholds before SNI ([12]; pre-SNI): does not alter mechanical or cold withdrawal thresholds before SNI
- grooming-like behaviors (stereotypic episode activity count) [13]: increased grooming-like (stereotypic episode activity count) behaviors
- movement in open field [13]: continuous movement
- rest in open field [13]: lack of rest

Molecule: NC(=O)NCc1ccc(CNC(=O)[C@@H](CCCN=C(N)N)NC(=O)C(c2ccccc2)c2ccccc2)cc1 [BIBO 3304]
- effect on Y1 agonist-induced reduction of light touch-evoked pERK [14]: this effect is abolished with coadministration of the Y1 antagonist
- effect on Y1 agonist-induced cold anti-allodynia [15]: abolishes
- effect on Y1 agonist-induced mechanical anti-allodynia [16]: abolishes

Reference: PMC9674229 (Proceedings of the National Academy of Sciences of the …, 2022)
